Laboratory results as given in ChEMBL document CHEMBL4346672, “Antimicrobial and KPC/AmpC inhibitory activity of functionalized benzosiloxaboroles” (Eur J Med Chem, 2019).
Values after ≈ are worked out from the molar mass of the structure shown. Active and inactive are the calls of the source. The calls are words filed in the database; no cut-off is given here.

Legend:
Enterococcus faecalis = assay: Antibacterial activity against Enterococcus faecalis ATCC 29212 assessed as diameter of zone inhibition measured after 18 hrs by CLSI disc diffusion method; type: functional
Outline: (§1)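 Disc diffusion on Mueller-Hinton II agar. Compounds dissolved in DMSO. Strains stored at -80 °C and subcultured twice on tryptic soy agar before testing. Inhibition zones read after 35 °C, 18 h.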

Candida tropicalis [1] = assay: Antifungal activity against Candida tropicalis IBA 171 assessed as decrease in fungal cell growth at 0.78 to 12.5 mg/L incubated for 24 hrs by CLSI broth dilution method; type: functional; settings: IBA 171, 24 h
Outline: (§2)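 Yeast broth dilution in RPMI 1640 with 2% glucose, compounds in DMSO. Yeasts pre-grown on Sabouraud dextrose agar. Growth read after 35 °C, 24 h.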

Klebsiella pneumoniae [2] = assay: Antibacterial activity against Klebsiella pneumoniae ATCC 13883 assessed as fold reduction of MIC in presence of efflux pump inhibitor PAbetaN incubated for 18 hrs by broth microdilution method; type: functional
Outline: (§3)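 MICs determined with and without PAβN at 50 mg/L in Mueller-Hinton broth containing 1 mM MgSO₄. 2-fold serial dilutions per CLSI. Fold change taken from the paired MICs after 35 °C, 18 h.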

Serratia marcescens [3] = settings: ATCC 13880
Proteus mirabilis [4] = assay: Antibacterial activity against Proteus mirabilis ATCC 12453 assessed as diameter of zone inhibition measured after 18 hrs by CLSI disc diffusion method; type: functional; outline: as §1
Klebsiella pneumoniae [5] = settings: ATCC 13883
Proteus mirabilis [6] = assay: Antibacterial activity against Proteus mirabilis ATCC 12453 assessed as fold reduction of MIC in presence of efflux pump inhibitor PAbetaN incubated for 18 hrs by broth microdilution method; type: functional; outline: as §3
Enterococcus faecium = assay: Antibacterial activity against Enterococcus faecium ATCC 6057 assessed as diameter of zone inhibition measured after 18 hrs by CLSI disc diffusion method; type: functional; outline: as §1
[7] = tested on: Bordetella bronchiseptica; assay: Antibacterial activity against Bordetella bronchiseptica ATCC 4617 assessed as diameter of zone inhibition measured after 18 hrs by CLSI disc diffusion method; type: functional; outline: as §1
Pichia kudriavzevii = assay: Antifungal activity against Candida krusei ATCC 6258 assessed as decrease in fungal cell growth at 0.78 to 12.5 mg/L incubated for 24 hrs by CLSI broth dilution method; type: functional; settings: ATCC 6258, 24 h; outline: as §2
Pseudomonas aeruginosa = assay: Antibacterial activity against Pseudomonas aeruginosa ATCC 27853 assessed as fold reduction of MIC in presence of efflux pump inhibitor PAbetaN incubated for 18 hrs microdilution method; type: functional; outline: as §3
Acinetobacter baumannii [8] = assay: Antibacterial activity against Acinetobacter baumannii ATCC 19606 measured after 18 hrs by CLSI broth dilution method; type: functional; settings: ATCC 19606, 18 h
Outline: (§4)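 Broth MIC in Mueller-Hinton II broth following CLSI, compounds dissolved in DMSO. Strains subcultured twice on tryptic soy agar before testing. Growth read after 35 °C, 18 h.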

[9] = tested on: Staphylococcus epidermidis; assay: Bactericidal activity against Staphylococcus epidermidis ATCC 12228 measured after 18 hrs by CLSI broth dilution method; type: functional; settings: ATCC 12228, 18 h
Outline: (§5)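 Strains stored at -80 °C and subcultured twice on tryptic soy agar before testing. Compounds dissolved in DMSO. […] MBC then determined per CLSI recommendations.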

Acinetobacter baumannii [10] = assay: Antibacterial activity against Acinetobacter baumannii ATCC 19606 assessed as fold reduction of MIC in presence of efflux pump inhibitor PAbetaN incubated for 18 hrs by broth microdilution method; type: functional; outline: as §3
Candida parapsilosis = assay: Antifungal activity against Candida parapsilosis ATCC 22019 assessed as decrease in fungal cell growth at 0.78 to 12.5 mg/L incubated for 24 hrs by CLSI broth dilution method; type: functional; settings: Lodderomyces parapsilosis, ATCC 22019, 24 h; outline: as §2
[11] = tested on: Bordetella bronchiseptica; assay: Antibacterial activity against Bordetella bronchiseptica ATCC 4617 measured after 18 hrs by CLSI broth dilution method; type: functional; settings: ATCC 4617, 18 h; outline: as §4
Serratia marcescens [12] = assay: Antibacterial activity against Serratia marcescens ATCC 13880 assessed as fold reduction of MIC in presence of efflux pump inhibitor PAbetaN incubated for 18 hrs by broth microdilution method; type: functional; outline: as §3
Staphylococcus aureus = assay: Bactericidal activity against Staphylococcus aureus ATCC 6538P measured after 18 hrs by CLSI broth dilution method; type: functional; outline: as §5
Candida tropicalis [13] = assay: Antifungal activity against Candida tropicalis IBA 171 assessed as diameter of zone inhibition incubated for 24 hrs by CLSI disc diffusion method; type: functional
Outline: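 Yeast disc diffusion on Mueller-Hinton agar supplemented with 2% glucose and 0.5 mg/L methylene blue. Compounds in DMSO. Yeasts subcultured on Sabouraud dextrose agar before testing. Zones read after 35 °C, 24 h.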

Structure (SMILES)	diameter of the inhibition zone (DIZ) (Enterococcus faecalis)	MIC (Candida tropicalis [1]) [µg/mL]	fold change (FC) (Klebsiella pneumoniae [2])	DIZ (Serratia marcescens [3])	diameter of the inhibition zone (DIZ) (Proteus mirabilis [4])	DIZ (Klebsiella pneumoniae [5])	fold change (FC) (Proteus mirabilis [6])	diameter of the inhibition zone (DIZ) (Enterococcus faecium)	diameter of the inhibition zone (DIZ) [7]	MIC (Pichia kudriavzevii) [µg/mL]	fold change (FC) (Pseudomonas aeruginosa)	MIC (Acinetobacter baumannii [8]) [µg/mL]	MBC [9] [µg/mL]	fold change (FC) (Acinetobacter baumannii [10])	MIC (Candida parapsilosis) [µg/mL]	MIC [11] [µg/mL]	fold change (FC) (Serratia marcescens [12])	MBC (Staphylococcus aureus) [µg/mL]	diameter of the inhibition zone (DIZ) (Candida tropicalis [13])
C[Si]1(C)OB(O)c2c(C=O)cc(F)c(F)c21	inactive	200 (≈ 826 µM)	32	inactive	inactive	inactive	2	inactive	inactive	> 400	4	400 (≈ 1650 µM)	400 (≈ 1650 µM)	2	100 (≈ 413 µM)	400 (≈ 1650 µM)	2	100 (≈ 413 µM)	11 mm
C[Si]1(C)OB(O)c2ccc(C(F)(F)F)cc21	12 mm	25 (≈ 102 µM)	16	inactive	inactive	inactive	2	14 mm	inactive	200 (≈ 813 µM)	8	400 (≈ 1630 µM)	50 (≈ 203 µM)	16	100 (≈ 406 µM)	400 (≈ 1630 µM)	2	100 (≈ 406 µM)	13 mm
C[Si]1(C)OB(O)c2ccc(F)cc21	inactive	12.5 (≈ 63.8 µM)	8	inactive	inactive	inactive	2	inactive	inactive	12.5 (≈ 63.8 µM)	16	200 (≈ 1020 µM)	–	4	25 (≈ 128 µM)	> 400	8	400 (≈ 2040 µM)	11 mm
C[Si]1(C)OB(O)c2cc(F)c(F)cc21	inactive	0.78 (≈ 3.64 µM)	4	inactive	inactive	inactive	2	inactive	inactive	50 (≈ 234 µM)	8	> 400	–	8	100 (≈ 467 µM)	400 (≈ 1870 µM)	4	–	13 mm
C[Si]1(C)OB(O)c2ccccc21	inactive	25 (≈ 140 µM)	2	inactive	inactive	inactive	0	inactive	inactive	25 (≈ 140 µM)	8	> 200	–	4	25 (≈ 140 µM)	> 200	0	–	inactive
C[Si]1(C)OB(O)c2ccc(C=O)c(F)c21	inactive	200 (≈ 893 µM)	4	inactive	inactive	inactive	4	inactive	inactive	> 400	4	> 400	100 (≈ 446 µM)	4	400 (≈ 1790 µM)	> 400	16	100 (≈ 446 µM)	inactive
C[Si]1(C)OB(O)c2ccc(Cl)c(Cl)c21	21 mm	3.12 (≈ 12.7 µM)	32	inactive	inactive	inactive	4	28 mm	12 mm	12.5 (≈ 50.6 µM)	64	400 (≈ 1620 µM)	50 (≈ 202 µM)	8	12.5 (≈ 50.6 µM)	100 (≈ 405 µM)	32	100 (≈ 405 µM)	31 mm
C[Si]1(C)OB(O)c2cc(C=O)cc(F)c21	inactive	200 (≈ 893 µM)	8	inactive	inactive	inactive	4	inactive	inactive	> 400	4	> 400	200 (≈ 893 µM)	4	400 (≈ 1790 µM)	> 400	8	100 (≈ 446 µM)	inactive
